Screens (PubChem BioAssay)
FGF22 binding – binders of recombinant human FGF22 by thermal shift. SYPRO orange fluorescence; percent of sucrose octasulfate shift, DMSO zero. activity (Tm shift, normalised), % at 9.99 µM. 340,000 tested, 1.5% active;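 active means mean Tm shift, scaled 0 neutral to 100 positive control, at about 1.3% or above, every replicate too, limit read from the data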
Target sequence (Q9HCT0 whole entry, looked up): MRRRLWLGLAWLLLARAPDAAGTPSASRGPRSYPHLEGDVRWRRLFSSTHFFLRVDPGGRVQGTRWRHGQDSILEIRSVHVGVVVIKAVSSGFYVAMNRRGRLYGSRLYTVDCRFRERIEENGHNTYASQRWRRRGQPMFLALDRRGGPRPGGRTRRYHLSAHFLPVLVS
HCV NS3 hel inh – HCV NS3 helicase inhibition; NS3 helicase DNA unwinding, Cy5 molecular beacon fluorescence; inhibition, % at 10.9 µM; 290,000 tested, 0.56% active; AID 1800;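 active means inhibition above the mean of all tested compounds plus 3 SD, set per campaign, cut at about 35% in these data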;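 further: 0% = DMSO wells and 100% = thioflavine S control wells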
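Measured by: Cy5 fluorescence, 0 and 60 min reads / Assay system: NS3 helicase fragment of HCV / Control set: low DMSO, high thioflavine S at 110 µM / Times: 1 h reaction at 25 °C, ATP-initiated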
DNA FID counter – fluorescent intercalator displacement, NS3 helicase counter-screen; 290,000 tested, 0.17% active; DNA fluorescent intercalator displacement, fluorescence; inhibition, % at 7.9 µM; in the data active means inhibition above about 37%;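 further: 0% = vehicle and 100% = reference compound; higher means more ethidium bromide displaced from hairpin DNA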
EBNA-1 inhibitor – blocks EBNA-1 binding to DNA. 300,000 tested, 0.34% active. AID 1950. EBNA-1 DNA binding, fluorescence polarization. inhibition, % at 14.8 µM; in the data active means inhibition above about 28%
GRIN3A LBD mod – modulators (binders) of human NR3A ligand-binding domain; 340,000 tested, 2.5% active; NR3A LBD differential scanning fluorimetry, Tm shift; 0% = protein alone, 100% = glycine-bound protein; Tm shift relative to glycine control, % at 25 µM;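 active means melting temperature shift of at least 10% of the positive control shift, at one fixed dose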
ZTA DNA inh – ZTA (EBV) inhibition in EBNA-1 counter-screen | inhibition, % at 11 µM | ZTA-DNA binding, fluorescence polarization | P03206 | 320,000 tested, 0.15% active; in the data active means inhibition above about 33%
Target sequence (P03206 whole entry, looked up): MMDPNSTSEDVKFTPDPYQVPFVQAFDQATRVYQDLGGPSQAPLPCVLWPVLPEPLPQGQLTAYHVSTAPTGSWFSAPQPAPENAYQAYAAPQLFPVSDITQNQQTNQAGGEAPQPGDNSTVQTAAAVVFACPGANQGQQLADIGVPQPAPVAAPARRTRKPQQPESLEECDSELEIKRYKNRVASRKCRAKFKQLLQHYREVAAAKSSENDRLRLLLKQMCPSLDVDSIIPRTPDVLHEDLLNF
EBNA-1 confirm – EBNA-1 (EBV) inhibition, confirmation; shares compounds with EBNA-1 inhibitor; Recombinant EBNA-1 DBD, Cy5-DNA fluorescence polarization; inhibition, % at 14.8 µM; 830 tested, 35% active;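 active means mean inhibition across replicates above a set limit taken from the earlier primary screen, cut at about 28% in these data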;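 further: plate controls were EBNA-1 protein with DMSO for no effect and wells lacking EBNA-1 for full effect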
ZTA DNA inh trip – blocks Epstein-Barr virus ZTA in triplicate, EBNA-1 counter-screen. shares compounds with EBNA-1 inhibitor. 830 tested, under 10 active. Zta-ZRE DNA binding, Cy5 fluorescence polarization. inhibition, % at 11.1 µM;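 active means mean inhibition over triplicates above a set limit taken from the primary EBNA-1 screen, cut at about 37% in these data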;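 further: purified full length Zta protein with Cy5 labeled ZRE DNA probe; 0% = Zta with DMSO and 100% = wells lacking Zta protein; inhibitors lower polarization by freeing the labeled DNA probe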
* marks the source's active call; other numbers are inactive results; / = not tested or not shown. Most compounds without a hit are left out; they make up all but 3.6% or so of the library.

SMILES	FGF22 binding	HCV NS3 hel inh	DNA FID counter	EBNA-1 inhibitor	GRIN3A LBD mod	ZTA DNA inh	EBNA-1 confirm	ZTA DNA inh trip
CC(C)NC(=O)N1CCCCN2[C@H](CO)[C@H](c3ccc(C#Cc4ccccc4)cc3)[C@@H]2C1	0	/	/	/	/	/	/	/
COc1ccc2c3c(n(C)c2c1)[C@H](CO)N(C(=O)Cc1ccccn1)CC31CCN(CC2CCCC2)CC1	0	/	/	/	/	/	/	/
Cc1sc2nc(SCC(=O)Nc3ccccc3F)[nH]c(=O)c2c1C	0	-10	-5	30*	6	1	42*	-16
CCCCOc1ccc(C(=O)Nc2ccc(C)cc2[N+](=O)[O-])cc1	0	11	-2	34*	2	-5	1	7
CC(/C=N/NC(=O)Cn1cnc2ccccc21)=C\c1ccccc1	0	-5	-17	-11	0	8	/	/
O=C(Nc1ccccc1)OCCOc1ccccc1	/	-3	0	3	-11	4	/	/
COc1ccc(CNc2nc(NCc3ccc(OC)cc3)n(C(C)=O)n2)cc1	/	10	-4	65*	3	0	72*	9
CC1CCN(S(=O)(=O)c2ccc(C(=O)Nc3nnc(-c4ccco4)o3)cc2)CC1	0	7	-68	0	-5	3	/	/
O=C(NN1C(=O)c2ccc3c4c(ccc(c24)C1=O)CC3)c1ccc(Br)cc1	/	-3	3	55*	-4	-7	6	9
Oc1ccccc1/C=N/Nc1ncc(Br)cn1	0	-6	-3	8	-6	11	/	/
C[C@@H]1CCCCO[C@H](CN(C)Cc2ccncc2)[C@H](C)CN([C@@H](C)CO)C(=O)c2cc(NC(=O)c3ccncc3)ccc2O1	1	/	/	/	/	/	/	/
CC(=O)Nc1ccc2nc(NC(=O)c3ccc([N+](=O)[O-])s3)sc2c1	/	0	3	-8	/	-30	/	/
CCCCNC(=S)N1CCN(Cc2ccc3c(c2)OCO3)CC1	1	-9	-1	6	-1	5	/	/
NS(=O)(=O)c1ccc(NC(=O)COC(=O)/C(=C/c2cccs2)c2cccs2)cc1	0	-9	-10	64*	0	10	60*	13
CC(C)NC(=O)[C@@]1(C)c2ccccc2C(=O)N(Cc2ccccc2)[C@H]1c1ccc(CO)cc1	-1	/	/	/	/	/	/	/
Cc1ccccc1CNC(=O)C1CCN(c2nnc(N3CCCC3=O)s2)CC1	0	-13	-2	96*	-2	-10	-8	0
O=C(CN1C(=O)/C(=C/c2ccco2)SC1=S)Nc1ccc(O)c(C(=O)O)c1	/	25	9	-9	4	7	/	/
C=CCNC(=O)N1CCc2[nH]c3ccc(F)cc3c2C1	0	6	-5	-7	0	-3	/	/
CCOC(=O)c1c(-c2ccc(C)o2)csc1NC(=S)NC(=O)c1ccc(F)cc1	/	5	-5	28*	2	15	26	-3
CC1(C)CC(=O)C2=C(C1)NC1=C(C(=O)c3ccccc31)C2c1ccccc1 (configuration not stated)	0	-9	-10	3	-7	8	/	/
Cc1cc(NC(=O)CSc2ccc(Cl)cc2)no1	/	2	3	-2	4	-12	/	/
Cc1ccc(S(=O)(=O)Nc2ccc3c(c2)C(=O)N([C@H](C)CO)C[C@@H](C)[C@H](CN(C)C(=O)NC(C)C)O3)cc1	0	/	/	/	/	/	/	/
O=C(N/N=C/c1c[nH]c2ccccc12)c1ccccc1Cl	0	-10	1	/	-1	/	/	/
COc1cc2[nH]c(=S)n(Cc3ccccc3)c(=O)c2cc1OC	0	7	4	17	8	-1	/	/
COc1cc(NC(=O)COC(=O)/C=C/c2ccc(Cl)cc2Cl)cc(OC)c1	/	0	0	53*	14*	-2	59*	6
SMILES	FGF22 binding	HCV NS3 hel inh	DNA FID counter	EBNA-1 inhibitor	GRIN3A LBD mod	ZTA DNA inh	EBNA-1 confirm	ZTA DNA inh trip
Cc1ccc(C(=O)Nc2ccc3c(c2)OCCO3)cc1	0	0	-3	/	5	/	/	/
Cc1ccccc1OCCn1cc(/C=C(\C#N)C(=O)NCc2ccco2)c2ccccc21	0	5	-1	34*	-8	-4	51*	4
COC(=O)c1c(NC(=O)c2ccccc2)sc2c1CC(C)(C)OC2	/	5	-2	32*	2	13	2	0
C[C@@H]1CN([C@H](C)CO)C(=O)c2cc(NC(=O)Cc3ccccc3)ccc2O[C@H]1CN(C)C(=O)Nc1ccc(F)cc1	1	/	/	/	/	/	/	/
Cc1ccc(NC(=O)COC(=O)/C=C/c2cccs2)cc1	/	-4	-7	39*	-1	-1	11	8
Cc1ccc2oc(-c3cccc(NC(=O)Cc4cccs4)c3)nc2c1	/	6	-1	34*	-10	7	14	-3
CN(C)C(=O)Nc1cnc2ccccc2c1	/	3	1	14	1	1	/	/
O=C(Nc1ccc2oc(=O)ccc2c1)c1ccc(-c2cccc(Cl)c2)o1	0	13	-8	32*	29*	5	25	21
CCOC(=O)N1CCN(S(=O)(=O)c2ccc(F)c(C(=O)Nc3cccc(Cl)c3C)c2)CC1	/	-12	-10	81*	-9	-8	12	-2
O=C(Cc1ccccc1)N1CC2(C1)[C@H](c1ccccc1)[C@H](CO)N2C(=O)c1cccnc1	0	/	/	/	/	/	/	/
C[C@H](CO)N1C[C@H](C)[C@H](CN(C)C(=O)c2ccncc2)Oc2cc(/C=C/c3ccccc3)ccc2S1(=O)=O	1	/	/	/	/	/	/	/
Cc1cccc(/C=N/NC(=O)c2cc3c(s2)-c2ccccc2CC3)c1	/	-7	1	132*	4	9	-4	5
Cc1ccc(N2C(=O)CC(N(CCc3ccccc3)C(=S)Nc3ccc(N(C)C)cc3)C2=O)cc1 (configuration not stated)	/	-6	-11	57*	6	10	18	-3
Cc1ccccc1CN(C)C[C@H]1OCc2cnnn2CCCC(=O)N([C@H](C)CO)C[C@H]1C	0	/	/	/	/	/	/	/
